Measured values gathered from unrelated publications.
Lines come from different studies, so protocols differ.
Target: Protein kinase C delta type (PRKCD, Homo sapiens, UniProt Q05655)

With `O=C1NC(c2ccccn2)Sc2ccccc21` (stereo not drawn) the remaining binding was 71% (cell-free assay; competition with immobilised ligand; 1 µM).
With `COc1cnc(Nc2cccc(S(N)(=O)=O)c2)nc1N1CCN(c2ccccc2)C(=O)C1` the remaining binding was 100% (binding; competition with immobilised ligand; 1 µM).
For `c1cnn2ncc(-c3ccnc(N4CCC45COC5)n3)c2c1`, the remaining binding was 100% (binding; 1 µM).
`Cc1cc(C)c(-n2ccn3nc(-c4cccnc4)cc23)cc1NC(=O)c1cc(C#N)cc(S(F)(F)(F)(F)F)c1` gave a remaining binding of 93.1% (cell-free assay; competition with immobilised ligand; 0.1 µM).
`O=C(NCC1CCOCC1)c1n[nH]cc1NC(=O)c1c(F)cccc1F` has a remaining binding of 100% (binding; competition with immobilised ligand; 1 µM).
`C[C@@H]1CCN(c2nccc(-c3cnn4ncccc34)n2)C1` gave a remaining binding of 100% (binding; 1 µM).
For `CCCOc1ccc([C@@H]2[C@@H](C(=O)O)[C@H](c3ccc4c(c3)OCO4)CN2CC(=O)Nc2c(CC)cccc2CC)cc1`, the remaining binding was 100% (cell-free assay; competition with immobilised ligand; 1 µM).
For `CCN1CCN(Cc2ccc(C(=O)Nc3ccc(C)c(Oc4ccc5c(c4)CC(=O)N5)c3)cc2C(F)(F)F)CC1`, the remaining binding was 96% (binding; competition with immobilised ligand; 1 µM).
`Cc1cnn2ncc(-c3ccnc(N(C)C)n3)c2c1` gave a remaining binding of 100% (binding; 1 µM).
With `O=C(NCCCN1CCOCC1)c1ccc(Nc2nccc(-c3cc4ccccc4s3)n2)cc1` the remaining binding was 81% (binding; competition with immobilised ligand; 1 µM).
For `N[C@@H]1CCN(c2nccc(-c3cnn4ncccc34)n2)C1`, the remaining binding was 96% (binding; 1 µM).
With `O=C(c1ccc(Nc2ncc(Cl)c(-c3cc4ccccc4s3)n2)cc1)N1CCC(N2CCCC2)CC1` the remaining binding was 32% (binding; competition with immobilised ligand; 1 µM).
The remaining binding of `CNC(=O)[C@@H]1CC[C@@H](n2c(-c3ccc4cnccc4c3)nc3ccc(C(=O)NCc4cccc(C(N)=O)c4)cc32)C1` is reported as 81% (binding; competition with immobilised ligand; 1 µM).
`CN(CCCC(F)(F)F)c1nccc(-c2cnn3ncccc23)n1` gave a remaining binding of 90% (binding; 1 µM).
For `CS(=O)(=O)N1CCCC(NC(=O)[C@H](CCC2CCCCC2)NC(=O)c2ccc(CNc3ncnc4c3nnn4-c3ccccc3)cc2)C1` (stereo partly drawn), the remaining binding was 80% (cell-free assay; competition with immobilised ligand; 0.1 µM).
The remaining binding of `COc1ncc2cc3ccccc3nc2c1C#N` is reported as 75% (cell-free assay; competition with immobilised ligand; 5 µM).
`Cc1cc(NC(=O)c2cccc(S(F)(F)(F)(F)F)c2)cc(-n2ccn3nc(-c4cccnc4)cc23)c1` gave a remaining binding of 95.8% (cell-free assay; competition with immobilised ligand; 1 µM).
`C[C@@H](c1ccc(-n2cnc3c(N)ncnc32)cc1)N1CCc2nn(C)c(Cc3ccccc3)c2C1=O` gave a remaining binding of 100% (binding; competition with immobilised ligand; 0.1 µM).
For `CC1CCCN1c1nccc(-c2cnn3ncccc23)n1` (stereo not drawn), the remaining binding was 100% (binding; 1 µM).
For `O=C(c1ccc(Nc2nccc(-c3cc4ccccc4s3)n2)cc1)N1CCC(N2CCCC2)CC1`, the remaining binding was 86% (binding; competition with immobilised ligand; 1 µM).
`COc1ccc2c(O[C@@H]3C[C@H]4C(=O)N[C@]5(C(=O)O)CC5/C=C\CCCCC[C@H](NC(=O)OC5CCCC5)C(=O)N4C3)cc(-c3csc(NC(=O)C(C)C)n3)nc2c1C` (stereo partly drawn) has a remaining binding of 84% (cell-free assay; competition with immobilised ligand; 1 µM).
